Published values of several laboratories.
Target: Wee1-like protein kinase (WEE1, Homo sapiens, UniProt P30291)

Structure (SMILES)	effect on	action	method	tested at	quantity	result
COc1ncccc1-c1cnn2ccc(N3CCN(C(=O)OC(C)C)CC3)nc12	binding	–	competition with immobilised ligand	1 µM	remaining binding	82%
Cn1cc(-c2cccc(N3CCc4c(sc5c4CC(C)(C)C5)C3=O)c2CO)cc(Nc2ccncn2)c1=O	enzyme activity	inhibitor	–	1 µM	inhibition	-4%
Cc1nn(C)cc1-c1nc2c(N3CCN(Cc4ccc(Cl)cc4)CC3)c(Cl)cnc2[nH]1	binding	–	competition with immobilised ligand	1 µM	remaining binding	96%
O=c1[nH]c2ccccc2n1C1CCN(Cc2ccc(-c3[nH]c4cc5ncnc5cc4nc3-c3ccccc3)cc2)CC1	cell-free assay	–	–	0.5 µM	remaining signal	93.9%
Nc1ncc(-c2nc(N3CCOCC3)nc(N3CCOCC3)n2)c(C(F)F)n1	binding	–	competition with immobilised ligand	10 µM	remaining binding	100%
Cn1cc(-c2cc(F)cc(N3CCn4c(cc5c4CCCC5)C3=O)c2CO)cc(Nc2ccc(N3CCN(C4COC4)CC3)cn2)c1=O	enzyme activity	inhibitor	–	0.1 µM	inhibition	3%
CC(C)(C)c1cc(C=C(C#N)C#N)cc(Br)c1O	enzyme activity	inhibitor	–	0.5 µM	remaining activity	90.9%
Cn1cncc1[C@@](O)(COc1ccc(C#N)cc1-c1ccc(OC(F)(F)F)cc1)c1ccc(C#N)cc1	cell-free assay	–	competition with immobilised ligand	1 µM	remaining binding	100%
COc1cc(Nc2ncc(F)c(Nc3ccc4c(n3)NC(=O)C(C)(C)O4)n2)cc(OC)c1OC	binding	–	–	10 µM	inhibition	81%
